Test results taken from ChEMBL document CHEMBL3792373, “Anti-methicillin resistant Staphylococcus aureus activity, synergism with oxacillin and molecular docking studies of metronidazole-triazole hybrids” (Eur J Med Chem, 2016).
In brackets after ≈: the same amount, converted by molar mass.

Key:
Format in all cases: functional
Staphylococcus aureus [1] = experiment: Bactericidal activity against methicillin-resistant Staphylococcus aureus isolate 1a assessed as reduction in colony counts at 32 ug/ml after 8 hrs by pour plate method (reference value: 8.30 +/- 0.442 log10CFU/ml)
Staphylococcus aureus [2] = experiment: Antimicrobial activity against methicillin-resistant Staphylococcus aureus isolate 11a after 24 hrs by agar plate dilution method
Procedure, shortened: (§1)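 Clinical MRSA isolates from axilla/nasal swabs, identified by mannitol salt agar, Gram stain and coagulase test. Agar plate dilution with compound series 0.03–128 µg/mL. Inoculum suspended in water to McFarland 0.5. Incubation 24 h at 37 °C. MIC read as the lowest level without white growth spots. Dilution series quality-controlled with S. aureus NCTC 6571.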

Staphylococcus aureus [3] = experiment: Antimicrobial activity against methicillin-resistant Staphylococcus aureus isolate 15a after 24 hrs by agar plate dilution method in presence of oxacillin (1:1)
Procedure, shortened: (§2)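 Test compound and oxacillin mixed 1:1, each at 32 µg/mL in the mixture, then serially diluted into agar plates. Clinical MRSA isolates at McFarland 0.5 in water were spotted onto the plates and incubated 24 h at 37 °C. Growth was read as white spots. NCTC 6571 S. aureus served as the dilution-series control.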

Staphylococcus aureus [4] = experiment: Antimicrobial activity against methicillin-resistant Staphylococcus aureus isolate 26a after 24 hrs by agar plate dilution method; procedure, shortened: as §1
Staphylococcus aureus [5] = experiment: Antimicrobial activity against methicillin-resistant Staphylococcus aureus isolate 25a after 24 hrs by agar plate dilution method in presence of oxacillin (1:1); procedure, shortened: as §2
Staphylococcus aureus [6] = experiment: Antimicrobial activity against methicillin-resistant Staphylococcus aureus isolate 1a after 24 hrs by agar plate dilution method in presence of oxacillin (1:1); procedure, shortened: as §2
Staphylococcus aureus [7] = experiment: Antimicrobial activity against methicillin-resistant Staphylococcus aureus isolate 15a after 24 hrs by agar plate dilution method; procedure, shortened: as §1
Staphylococcus aureus [8] = experiment: Antimicrobial activity against methicillin-resistant Staphylococcus aureus isolate 12a after 24 hrs by agar plate dilution method; procedure, shortened: as §1
Staphylococcus aureus [9] = experiment: Antimicrobial activity against methicillin-resistant Staphylococcus aureus isolate 2a after 24 hrs by agar plate dilution method; procedure, shortened: as §1
Staphylococcus aureus [10] = experiment: Antimicrobial activity against methicillin-resistant Staphylococcus aureus isolate 7a after 24 hrs by agar plate dilution method
Procedure, shortened: (§3)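 Clinical MRSA isolates, from axilla/nasal swabs and identified by mannitol salt agar, Gram stain and coagulase test. […] Inoculum adjusted to McFarland 0.5 in water. Plates incubated 24 h at 37 °C and scored for growth spots. Dilution series quality-controlled with S. aureus NCTC 6571. Combination lines used a 1:1 mixture with oxacillin.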

Staphylococcus aureus [11] = experiment: Bactericidal activity against methicillin-resistant Staphylococcus aureus isolate 1a assessed as reduction in colony counts at 32 ug/ml after 12 hrs by pour plate method (reference value: 10.12 +/- 0.428 log10CFU/ml)
Staphylococcus aureus [12] = experiment: Antimicrobial activity against methicillin-resistant Staphylococcus aureus isolate 16a after 24 hrs by agar plate dilution method in presence of oxacillin (1:1); procedure, shortened: as §2
Staphylococcus aureus [13] = experiment: Antimicrobial activity against methicillin-resistant Staphylococcus aureus isolate 8a after 24 hrs by agar plate dilution method; procedure, shortened: as §3
Staphylococcus aureus [14] = experiment: Bactericidal activity against methicillin-resistant Staphylococcus aureus isolate 1a assessed as reduction in colony counts at 32 ug/ml after 20 hrs by pour plate method (reference value: 12.73 +/- 0.223 log10CFU/ml)
Staphylococcus aureus [15] = experiment: Bactericidal activity against methicillin-resistant Staphylococcus aureus isolate 1a assessed as reduction in colony counts at 32 ug/ml after 16 hrs by pour plate method in presence of oxacillin (1:1) (reference value: 12.50 +/- 0.291 log10CFU/ml)
Staphylococcus aureus [16] = experiment: Antimicrobial activity against methicillin-resistant Staphylococcus aureus isolate 9a after 24 hrs by agar plate dilution method; procedure, shortened: as §3
Staphylococcus aureus [17] = experiment: Antimicrobial activity against methicillin-resistant Staphylococcus aureus isolate 5a after 24 hrs by agar plate dilution method; procedure, shortened: as §3
Staphylococcus aureus [18] = experiment: Antimicrobial activity against methicillin-resistant Staphylococcus aureus isolate 3a after 24 hrs by agar plate dilution method in presence of oxacillin (1:1); procedure, shortened: as §2
Staphylococcus aureus [19] = experiment: Antimicrobial activity against methicillin-resistant Staphylococcus aureus isolate 29a after 24 hrs by agar plate dilution method; procedure, shortened: as §1
Staphylococcus aureus [20] = experiment: Antimicrobial activity against methicillin-resistant Staphylococcus aureus isolate 28a after 24 hrs by agar plate dilution method; procedure, shortened: as §1
Staphylococcus aureus [21] = experiment: Antimicrobial activity against methicillin-resistant Staphylococcus aureus isolate 24a after 24 hrs by agar plate dilution method in presence of oxacillin (1:1); procedure, shortened: as §2
Staphylococcus aureus [22] = experiment: Antimicrobial activity against methicillin-resistant Staphylococcus aureus isolate 9a after 24 hrs by agar plate dilution method in presence of oxacillin (1:1); procedure, shortened: as §3
Staphylococcus aureus [23] = experiment: Bactericidal activity against methicillin-resistant Staphylococcus aureus isolate 1a assessed as reduction in colony counts at 32 ug/ml after 4 hrs by pour plate method (reference value: 6.14 +/- 0.456 log10CFU/ml)
Staphylococcus aureus [24] = experiment: Antimicrobial activity against methicillin-resistant Staphylococcus aureus isolate 23a after 24 hrs by agar plate dilution method in presence of oxacillin (1:1); procedure, shortened: as §2
Staphylococcus aureus [25] = experiment: Antimicrobial activity against methicillin-resistant Staphylococcus aureus isolate 17a after 24 hrs by agar plate dilution method in presence of oxacillin (1:1); procedure, shortened: as §2
Staphylococcus aureus [26] = experiment: Antimicrobial activity against methicillin-resistant Staphylococcus aureus isolate 14a after 24 hrs by agar plate dilution method; procedure, shortened: as §1
Staphylococcus aureus [27] = experiment: Antimicrobial activity against methicillin-resistant Staphylococcus aureus isolate 5a after 24 hrs by agar plate dilution method in presence of oxacillin (1:1); procedure, shortened: as §3
Staphylococcus aureus [28] = experiment: Antimicrobial activity against methicillin-resistant Staphylococcus aureus isolate 22a after 24 hrs by agar plate dilution method; procedure, shortened: as §1
Staphylococcus aureus [29] = experiment: Antimicrobial activity against methicillin-resistant Staphylococcus aureus isolate 28a after 24 hrs by agar plate dilution method in presence of oxacillin (1:1); procedure, shortened: as §2
Staphylococcus aureus [30] = experiment: Bactericidal activity against methicillin-resistant Staphylococcus aureus isolate 1a assessed as reduction in colony counts at 32 ug/ml after 16 hrs by pour plate method (reference value: 12.50 +/- 0.291 log10CFU/ml)
Staphylococcus aureus [31] = experiment: Antimicrobial activity against methicillin-resistant Staphylococcus aureus isolate 21a after 24 hrs by agar plate dilution method; procedure, shortened: as §1
Staphylococcus aureus [32] = experiment: Antimicrobial activity against methicillin-resistant Staphylococcus aureus isolate 18a after 24 hrs by agar plate dilution method in presence of oxacillin (1:1); procedure, shortened: as §2
Staphylococcus aureus [33] = experiment: Bactericidal activity against methicillin-resistant Staphylococcus aureus isolate 1a assessed as reduction in colony counts at 32 ug/ml after 8 hrs by pour plate method in presence of oxacillin (1:1) (reference value: 8.30 +/- 0.442 log10CFU/ml)
Staphylococcus aureus [34] = experiment: Antimicrobial activity against methicillin-resistant Staphylococcus aureus isolate 27a after 24 hrs by agar plate dilution method in presence of oxacillin (1:1); procedure, shortened: as §2
Staphylococcus aureus [35] = experiment: Antimicrobial activity against methicillin-resistant Staphylococcus aureus isolate 18a after 24 hrs by agar plate dilution method; procedure, shortened: as §1
Staphylococcus aureus [36] = experiment: Antimicrobial activity against methicillin-resistant Staphylococcus aureus isolate 4a after 24 hrs by agar plate dilution method; procedure, shortened: as §1
Staphylococcus aureus [37] = experiment: Antimicrobial activity against methicillin-resistant Staphylococcus aureus isolate 19a after 24 hrs by agar plate dilution method; procedure, shortened: as §1
Staphylococcus aureus [38] = experiment: Antimicrobial activity against methicillin-resistant Staphylococcus aureus isolate 23a after 24 hrs by agar plate dilution method; procedure, shortened: as §1
Staphylococcus aureus [39] = experiment: Antimicrobial activity against methicillin-resistant Staphylococcus aureus isolate 24a after 24 hrs by agar plate dilution method; procedure, shortened: as §1

Question: What does the source list for `Cc1ncc([N+](=O)[O-])n1CCn1cc(COc2c(Cl)cccc2Cl)nn1`?
Answer: Activity (Staphylococcus aureus [1]): 6.05 log10CFU/ml; MIC (Staphylococcus aureus [2]): 16 µg/mL (≈ 40.3 µM); MIC (Staphylococcus aureus [3]): 4 µg/mL; MIC (Staphylococcus aureus [4]): 64 µg/mL (≈ 161 µM); MIC (Staphylococcus aureus [5]): 4 µg/mL; MIC (Staphylococcus aureus [6]): 1 µg/mL; MIC (Staphylococcus aureus [7]): > 128 µg/mL; MIC (Staphylococcus aureus [8]): 32 µg/mL (≈ 80.6 µM); MIC (Staphylococcus aureus [9]): 4 µg/mL (≈ 10.1 µM); MIC (Staphylococcus aureus [10]): 4 µg/mL (≈ 10.1 µM); Activity (Staphylococcus aureus [11]): 5.96 log10CFU/ml; MIC (Staphylococcus aureus [12]): 2 µg/mL; MIC (Staphylococcus aureus [13]): 4 µg/mL (≈ 10.1 µM); Activity (Staphylococcus aureus [14]): 5.57 log10CFU/ml; Activity (Staphylococcus aureus [15]): 4.52 log10CFU/ml; MIC (Staphylococcus aureus [16]): 8 µg/mL (≈ 20.1 µM); MIC (Staphylococcus aureus [17]): 4 µg/mL (≈ 10.1 µM); MIC (Staphylococcus aureus [18]): 1 µg/mL; MIC (Staphylococcus aureus [19]): 128 µg/mL (≈ 322 µM); MIC (Staphylococcus aureus [20]): 128 µg/mL (≈ 322 µM); MIC (Staphylococcus aureus [21]): 4 µg/mL; MIC (Staphylococcus aureus [22]): 2 µg/mL; Activity (Staphylococcus aureus [23]): 5.65 log10CFU/ml; MIC (Staphylococcus aureus [24]): 4 µg/mL; MIC (Staphylococcus aureus [25]): 1 µg/mL; MIC (Staphylococcus aureus [26]): > 128 µg/mL; MIC (Staphylococcus aureus [27]): 1 µg/mL; MIC (Staphylococcus aureus [28]): > 128 µg/mL; MIC (Staphylococcus aureus [29]): 1 µg/mL; Activity (Staphylococcus aureus [30]): 5.53 log10CFU/ml; MIC (Staphylococcus aureus [31]): 4 µg/mL (≈ 10.1 µM); MIC (Staphylococcus aureus [32]): 4 µg/mL; Activity (Staphylococcus aureus [33]): 5.85 log10CFU/ml; MIC (Staphylococcus aureus [34]): 4 µg/mL; MIC (Staphylococcus aureus [35]): 32 µg/mL (≈ 80.6 µM); MIC (Staphylococcus aureus [36]): 4 µg/mL (≈ 10.1 µM); MIC (Staphylococcus aureus [37]): 32 µg/mL (≈ 80.6 µM); MIC (Staphylococcus aureus [38]): > 128 µg/mL; MIC (Staphylococcus aureus [39]): > 128 µg/mL
